Results gathered from unrelated publications.
Each line is one published result; the experiments were not run side by side.
Target: Serine/threonine-protein kinase ULK1 (ULK1, Homo sapiens, UniProt O75385)
Sequence (O75385 1-1050, as in one of the studies): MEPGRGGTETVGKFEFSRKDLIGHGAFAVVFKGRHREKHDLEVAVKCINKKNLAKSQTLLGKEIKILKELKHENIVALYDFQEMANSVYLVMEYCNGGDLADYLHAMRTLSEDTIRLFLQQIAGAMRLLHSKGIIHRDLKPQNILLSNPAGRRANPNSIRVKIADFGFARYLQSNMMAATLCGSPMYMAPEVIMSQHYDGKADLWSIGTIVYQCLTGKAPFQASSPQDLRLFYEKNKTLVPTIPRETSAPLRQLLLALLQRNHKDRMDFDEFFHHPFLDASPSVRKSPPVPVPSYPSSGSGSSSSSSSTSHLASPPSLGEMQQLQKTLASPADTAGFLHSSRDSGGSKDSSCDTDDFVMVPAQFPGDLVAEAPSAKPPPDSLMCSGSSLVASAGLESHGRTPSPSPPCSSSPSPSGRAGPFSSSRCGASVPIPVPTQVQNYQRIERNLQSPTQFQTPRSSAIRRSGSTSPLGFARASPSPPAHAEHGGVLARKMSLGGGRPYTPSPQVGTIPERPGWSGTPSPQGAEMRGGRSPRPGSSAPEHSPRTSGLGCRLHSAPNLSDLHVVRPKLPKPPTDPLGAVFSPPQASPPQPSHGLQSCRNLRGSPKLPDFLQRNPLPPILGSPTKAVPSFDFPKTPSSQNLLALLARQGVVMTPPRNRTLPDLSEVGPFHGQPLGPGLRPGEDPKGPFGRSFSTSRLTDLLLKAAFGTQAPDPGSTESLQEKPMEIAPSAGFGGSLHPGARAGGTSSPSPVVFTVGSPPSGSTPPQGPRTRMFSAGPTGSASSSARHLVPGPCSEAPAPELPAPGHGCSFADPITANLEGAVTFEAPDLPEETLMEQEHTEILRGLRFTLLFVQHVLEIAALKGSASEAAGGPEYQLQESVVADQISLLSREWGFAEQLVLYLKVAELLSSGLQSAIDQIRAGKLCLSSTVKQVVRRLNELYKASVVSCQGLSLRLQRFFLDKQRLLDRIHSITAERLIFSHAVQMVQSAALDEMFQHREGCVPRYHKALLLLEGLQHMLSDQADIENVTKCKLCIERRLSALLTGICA

Structure (SMILES) | test | conditions | quantity | result
C1=C/COCc2cc(ccc2OCCN2CCCC2)Nc2nccc(n2)-c2cccc(c2)COC/1 | cell-free assay | 0.1 µM | remaining signal | 90%
CO[C@@H]1[C@H](N(C)C(=O)c2ccccc2)C[C@H]2O[C@]1(C)n1c3ccccc3c3c4c(c5c6ccccc6n2c5c31)C(=O)NC4 | enzyme activity, inhibitor | 1 µM | inhibition | 7%
COc1ccc2[nH]c3c4[nH]c5ccc(OC)cc5c4c4c(c3c2c1)C(=O)NC4=O | binding | 1 µM | remaining binding | 100%
Cc1cc(S(=O)(=O)N[C@H]2CC[C@H](CN3CCN(c4ccc(C5CCC(=O)NC5=O)cc4F)CC3)CC2)ccc1Nc1ncc(C(F)(F)F)c(N2CCC[C@](C)(O)C2)n1 (stereo partly drawn) | binding, competition with immobilised ligand | 1 µM | remaining binding | 5.7%
C[C@H]1CC[C@H](n2c3cnccc3c3cnc(Nc4ccc5c(n4)CCN(C(=O)CO)C5)nc32)CC1 | cell-free assay | 1 µM | remaining signal | 94%
CCCCC(=O)Nc1ccc(-c2ccc3ncn(CCC)c(=O)c3c2)cn1 | binding, competition with immobilised ligand | 0.5 µM | remaining binding | 94%
COc1ccc2oc(-c3ccc4nc(N)oc4c3)c/c(=N\c3ccccc3NC(=O)CCN)c2c1 | binding | 1 µM | remaining binding | 99%
C[C@]1(O)CCCN(c2nc(Nc3ccc(S(=O)(=O)N[C@H]4CC[C@H](CN5CCN(c6ccc(C7CCC(=O)NC7=O)cc6F)CC5)CC4)cc3F)ncc2C(F)(F)F)C1 (stereo partly drawn) | binding, competition with immobilised ligand | 1 µM | remaining binding | 49%
C=CC(=O)N1CCC([C@@H]2CCNc3c(C(N)=O)c(-c4ccc(Oc5ccccc5)cc4)nn32)CC1 | enzyme activity, inhibitor | 1 µM | inhibition | 0%
